In ChEMBL document CHEMBL4052815, “Amphiphilic Modulation of Glycosylated Antitumor Ether Lipids Results in a Potent Triamino Scaffold against Epithelial Cancer Cell Lines and BT474 Cancer Stem Cells” (J Med Chem, 2017):
Activity calls are given as the source filed them. No cut-off for these calls is given here.

Assays:
DU-145 [1] = experiment: Cytotoxicity against human DU145 cells assessed as decrease in cell viability after 48 hrs by MTS assay; assay type: functional; conditions: DU-145, 48 h
Outline: (§1)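 Cells grown at 37 °C, 5% CO2, with 10% FBS and penicillin/streptomycin: MDA-MB-231, JIMT1 and DU145 in DMEM, PC3 in F12K, BT474 in Hybricare, MiaPaCa2 in DMEM plus 2.5% horse serum. Cells (7500–9000/well) were plated for 24 h, then exposed to 0–20 µM for 48 h. MTS was added for 1–4 h and OD490 read, blank-subtracted, relative to vehicle. CC50 was read from plots; mean ± SD, six independent determinations.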

MDA-MB-231 = experiment: Cytotoxicity against human MDA-MB-231 cells assessed as decrease in cell viability after 48 hrs by MTS assay; assay type: functional; conditions: MDA-MB-231, 48 h; outline: as §1
BT-474 [2] = experiment: Cytotoxicity against human BT474 cells assessed as decrease in cell viability after 48 hrs by MTS assay; assay type: functional; conditions: BT-474, 48 h; outline: as §1
MIA PaCa-2 = experiment: Cytotoxicity against human MIAPaCa2 cells assessed as decrease in cell viability after 48 hrs by MTS assay; assay type: functional; conditions: MIA PaCa-2, 48 h; outline: as §1
JIMT-1 [3] = experiment: Cytotoxicity against human JIMT1 cells assessed as decrease in cell viability after 48 hrs by MTS assay; assay type: functional; conditions: JIMT-1, 48 h; outline: as §1
PC-3 = experiment: Cytotoxicity against human PC3 cells assessed as decrease in cell viability after 48 hrs by MTS assay; assay type: functional; conditions: PC-3, 48 h; outline: as §1
[4] = Chemical stability of compound in aqueous DMSO solution at pH 2 to 3 at 30 uM after 1 week; assay type: physicochemical; conditions: buffer, pH 2, 168 h
Outline: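 Tested as the TFA salt at 30 µM in aqueous DMSO, pH 2-3, and held for at least one week.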

BT-474 [5] = experiment: Induction of disintegration of human BT474 cancer stem cell spheroids at 20 uM after 3 days by microscopic method; assay type: functional, cell-based
Outline: (§2)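 BT474 stem-cell spheroids (ALDH1-sorted, formed over 6 days in Mammocult on ultra-low adhesion plates) exposed to 0, 7.5 or 20 µM for 3 days. Integrity was judged by light microscopy at ×10 against untreated spheroid wells.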

BT-474 [6] = experiment: Induction of disintegration of human BT474 cancer stem cell spheroids at 7.5 uM after 3 days by microscopic method; assay type: functional, cell-based; outline: as §2
DU-145 [7] = experiment: Cytotoxicity against human DU145 cells assessed as decrease in cell viability at 2 to 8 uM in presence of pan-caspase inhibitor Q-VD-OPh after 48 hrs by MTS assay; assay type: functional, cell-based
Outline: (§3)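 DU145 or JIMT1 cells seeded for 24 h, then given 40 µM pan-caspase inhibitor along with varying compound concentrations. Incubation continued 48 h, then MTS (20% v/v) for 1–4 h, OD490 read. Values are blank-subtracted and relative to vehicle controls; mean ± SD.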

BT-474 [8] = experiment: Cytotoxicity against human BT474 cancer stem cell spheroids assessed as decrease in cell viability up to 20 uM after 3 days by MTS assay
JIMT-1 [9] = experiment: Cytotoxicity against human JIMT1 cells assessed as decrease in cell viability at 2 to 8 uM in presence of pan-caspase inhibitor Q-VD-OPh after 48 hrs by MTS assay; assay type: functional, cell-based; outline: as §3
BT-474 [10] = experiment: Cytotoxicity against human BT474 cancer stem cell spheroids assessed as decrease in cell viability at 2 to 10 uM after 3 days by MTS assay
BT-474 [11] = experiment: Cytotoxicity against human BT474 cancer stem cell spheroids assessed as cell viability at 20 uM after 3 days by MTS assay relative to control; conditions: BT-474, 72 h

With CCCCCCCCCCCCCCCCOC[C@H](CO[C@@H]1O[C@H](CNCCCCCCCCCCCCNC(=O)CCCc2ccc(N(CCCl)CCCl)cc2)[C@@H](O)[C@H](O)[C@H]1N)OC.O=C(O)C(F)(F)F.O=C(O)C(F)(F)F the CC50 (DU-145 [1]) was over 20 µM, the CC50 (MDA-MB-231) was 10.5 µM and the CC50 (BT-474 [2]) was 13 µM. It also gave a CC50 (MIA PaCa-2) of over 20 µM, a CC50 (JIMT-1 [3]) of 16 µM and a CC50 (PC-3) of over 20 µM. For the same compound, the Stability [4] was “Stable”.

For CC[C@@H](C(=O)[C@@H](C)[C@@H](O)[C@H](C)[C@@H]1O[C@@H]([C@@H](CC)C(=O)O)CC[C@@H]1C)[C@H]1O[C@]2(C=C[C@@H](O)[C@]3(CC[C@@](C)([C@H]4CC[C@](O)(CC)[C@H](C)O4)O3)O2)[C@H](C)C[C@@H]1C, the Activity (BT-474 [5]) was “Active” and the Activity (BT-474 [6]) was “inactive”.

In the case of COc1cccc2c1C(=O)c1c(O)c3c(c(O)c1C2=O)C[C@@](O)(C(=O)CO)C[C@@H]3O[C@H]1C[C@H](N)[C@H](O)[C@H](C)O1, the Activity (DU-145 [7]) is reported as “inactive”, the Activity (BT-474 [6]) is reported as “inactive” and the Activity (BT-474 [8]) is reported as “Active”. For the same compound, the Activity (JIMT-1 [9]) was “inactive”.

CCCCCCCCCCCCCCCCOC[C@H](CO[C@@H]1O[C@H](CO)[C@@H](O)[C@H](O)[C@H]1N)OC showed a CC50 (DU-145 [1]) of 10 µM, a CC50 (MDA-MB-231) of 7.1 µM and a CC50 (BT-474 [2]) of 8 µM. The Activity (BT-474 [10]) was “Active”, the CC50 (MIA PaCa-2) was 9 µM and the CC50 (JIMT-1 [3]) was 9 µM. It also gave a CC50 (PC-3) of 13.5 µM.

In the case of CCCCCCCCCCCCCCCCOC[C@H](CO[C@@H]1O[C@H](CN)[C@@H](O)[C@H](O)[C@H]1NCCCCCCCCCCCCN)OC, the CC50 (DU-145 [1]) is reported as 7.5 µM, the Activity (BT-474 [5]) is reported as “Active” and the viability at 20 µM (BT-474 [11]) is reported as 0%. For the same compound, the CC50 (MDA-MB-231) was 5.5 µM, the CC50 (BT-474 [2]) was 13.5 µM and the Activity (BT-474 [6]) was “Active”. It also gave a CC50 (MIA PaCa-2) of 8.5 µM, a CC50 (JIMT-1 [3]) of 8 µM and a CC50 (PC-3) of 8.5 µM.

For CCCCCCCCCCCCCCCCOC[C@H](CO[C@@H]1O[C@H](CNCCCN)[C@@H](O)[C@H](O)[C@H]1N)OC, the CC50 (DU-145 [1]) was 16.5 µM, the Activity (BT-474 [5]) was “inactive” and the viability at 20 µM (BT-474 [11]) was 0%. For the same compound, the CC50 (MDA-MB-231) was 13.5 µM, the CC50 (BT-474 [2]) was over 20 µM and the Activity (BT-474 [6]) was “Active”. The CC50 (MIA PaCa-2) was 18.5 µM, the CC50 (JIMT-1 [3]) was 13.5 µM and the CC50 (PC-3) was 12.5 µM.
